Key:
LO2 cells = assay: CCK-8 cytotoxicity assay, LO2; assay type: cell-based; details: Homo sapiens, L02, 72 h, read-out: IC50 LO2
In short: (§1)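 Cells seeded at 2500–3000 per well and held at 37 °C for 24 h, then exposed in triplicate to a range of test compound concentrations for 72 h, with 0.1% DMSO as control. CCK-8 added and incubated 2 h at 37 °C, then absorbance read at 450 nm. IC50 calculated and given as mean ± SD from three independent experiments.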

K562/ADR cells [1] = assay: CCK-8 antiproliferative assay, K562/ADR; assay type: cell-based; details: Homo sapiens, 72 h, read-out: IC50 K562/ADR
In short: as §1

K562 cells [2] = assay: CCK-8 antiproliferative assay, K562; assay type: cell-based; details: Homo sapiens, K562, 72 h, read-out: IC50 K562
In short: as §1

K562 cells [3] = assay: Intracellular NO, DAF-FM DA, K562; assay type: cell-based, human; details: 10c 1, 10, 100 μM, 3 and 7 100 μM, 3 h
In short: (§2)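 Cells exposed to 0.1% DMSO or test compound at 37 °C for 3 h. Harvested, PBS-washed, and loaded with DAF-FM DA (50 μmol L−1) in incubation buffer at 37 °C for 30 min. Washed again, then NO fluorescence read by fluorescence microscopy and microplate reader. Three independent experiments, mean ± SD; Student's t-test against control.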

K562/ADR cells [4] = assay: Intracellular NO, DAF-FM DA, K562/ADR; assay type: cell-based, human; details: 10c 1, 10, 100 μM, 3 and 7 100 μM, 3 h
In short: as §2

K562/ADR cells [5] = assay: Western blot analysis, K562/ADR; assay type: cell-based, human; details: 10c 1, 5, 10 μM, 3 10 μM, 24 h
K562 cells [6] = assay: Western blot analysis, K562; assay type: cell-based, human; details: 10c 1, 5, 10 μM, 3 10 μM, 24 h
HT-29 cells = details: read-out: IC50 in HT-29 cells; cited from earlier work

Compound	IC50 (K562/ADR cells [1]) [µM]	IC50 (K562 cells [2]) [µM]	IC50 (LO2 cells) [µM]	generation of intracellular NO (K562 cells [3])	generation of intracellular NO (K562/ADR cells [4])	AKT phosphorylation (K562/ADR cells [5])	AMPK and JNK phosphorylation (K562/ADR cells [5])	AKT phosphorylation (K562 cells [6])	AMPK and JNK phosphorylation (K562 cells [6])	IC50 (HT-29 cells) [µM]
O=[N+]([O-])O[C@@H]1CO[C@H]2[C@@H]1OC[C@@H]2O [compound 7, isosorbide 5-mononitrate]	> 200	> 200	> 200	increased the intracellular NO levels	increased the intracellular NO levels	–	–	–	–	–
O=C(CCCO[N+](=O)[O-])Oc1ccccc1C(=O)Oc1ccc(-c2cc(=S)ss2)cc1 [NOSH-1]	–	–	–	–	–	–	–	–	–	0.048
C[C@@H]1CC[C@H]2[C@@H](C)C(=O)O[C@@H]3O[C@@]4(C)CC[C@@H]1[C@]32OO4 [compound 1, Artemisinin]	> 200	11.1 ± 0.832	83.3 ± 1.99	–	–	–	–	–	–	–
Oc1ccc(-c2cc(=S)ss2)cc1 [compound 4, 5-(4-hydroxyphenyl)-3H-1,2-dithiole-3-thione]	> 200	> 200	> 200	–	–	–	–	–	–	–

The remaining compounds from weak to strong by IC50 (K562/ADR cells [1]), led by results:

IC50 (K562/ADR cells [1]) [µM]	IC50 (K562 cells [2]) [µM]	Compound	IC50 (LO2 cells) [µM]	generation of intracellular NO (K562 cells [3])	generation of intracellular NO (K562/ADR cells [4])	AKT phosphorylation (K562/ADR cells [5])	AMPK and JNK phosphorylation (K562/ADR cells [5])	AKT phosphorylation (K562 cells [6])	AMPK and JNK phosphorylation (K562 cells [6])	IC50 (HT-29 cells) [µM]
36.4 ± 2.9	10.2 ± 0.135	C[C@H]1[C@H](OC(=O)CCC(=O)O)O[C@@H]2O[C@@]3(C)CC[C@H]4[C@H](C)CC[C@@H]1[C@@]24OO3 [compound 3, artesunate]	19.9 ± 0.331	increased the intracellular NO levels	increased the intracellular NO levels	clearly reduced the levels of AKT phosphorylation	up-regulated the levels of AMPK and JNK phosphorylation	clearly reduced the levels of AKT phosphorylation	up-regulated the levels of AMPK and JNK phosphorylation	–
28.1 ± 1.09	8.67 ± 0.277	C[C@H]1[C@@H](O)O[C@@H]2O[C@@]3(C)CC[C@H]4[C@H](C)CC[C@@H]1[C@@]24OO3 [compound 2, dihydroartemisinin]	19.9 ± 1.66	–	–	–	–	–	–	–
9.16 ± 0.658	0.672 ± 0.056	COc1cccc2c1C(=O)c1c(O)c3c(c(O)c1C2=O)C[C@@](O)(C(=O)CO)C[C@@H]3O[C@H]1C[C@H](N)[C@H](O)[C@H](C)O1 [ADR, adriamycin]	2.74 ± 0.123	–	–	–	–	–	–	–
3.26 ± 0.082	0.367 ± 0.011	COC(=O)C[C@](O)(CCCC(C)(C)O)C(=O)O[C@@H]1C(OC)=C[C@]23CCCN2CCc2cc4c(cc2[C@H]13)OCO4 [HHT, homoharringtonine]	0.915 ± 0.149	–	–	–	–	–	–	–
